# Assay outcomes deposited in PubChem by several laboratories.
# L major viab = reduces viability of Leishmania major promastigotes | resazurin fluorescence viability | AID 1063 | 200,000 compounds, 9% hits | inhibition, % at 10 µM;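 note: promastigotes grown with compound for 44 hours at 28 °C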
# WT yeast gro inh = growth inhibition of WT yeast, mitochondrial fusion screen. mitochondrial fusion phenotypic screen, WT strain. inhibition, % at 10 µM. 190,000 compounds, 2.1% hits. AID 1362; in the data active = inhibition above about 58%; tested in S. cerevisiae
# G6PDH CS = L. mesenteroides G6PDH inhibition counter-screen. Purified L. mesenteroides G6PDH, diaphorase/resazurin coupled fluorescence, 45 min. inhibition, % at 5 µM. 200,000 compounds, 0.12% hits. AID 1020
# Diaphorase act = activates diaphorase or chemically reduces, flagging diaphorase assay artifacts. activation factor at 20 µM. Diaphorase/resazurin coupled assay, resorufin fluorescence, 16 min; hits give high values; 1 = vehicle wells, 0 = NADH-free wells. 190,000 compounds, 0.005% hits;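 active = diaphorase activity raised at least twofold by the compound at 20 µM; inactive = activation factor below 2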
#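 Material: Purified diaphorase enzyme from Clostridium kluyveri | Buffer or medium: 50 mM HEPES pH 7.4 with 4.542 mM MgCl2, 0.005% Tween 20 | Times: 16 min enzyme reaction, ambient temperature | Signal: Red resorufin fluorescence at 544/590 nm excitation/emission | Measure: Increased resorufin signal from activators or reducing compounds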
# Diaphorase inh = inhibits diaphorase or chemically oxidizes, flagging diaphorase assay artifacts; diaphorase resazurin-to-resorufin fluorescence, NADH, 16 min; bacterial (C. kluyveri) enzyme, not human; inhibition, % at 20 µM; 190,000 compounds, 0.69% hits;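 active = primary screen inhibition at 20 µM above a set limit, cut at about 50% in these data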
#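 Test system: bacterial diaphorase enzyme (C. kluyveri); Quantity: 0.14 U/mL diaphorase, enzyme working solution; Times: reaction incubation of 16 min at room temperature; Measured by: fluorescence of resorufin formed from resazurin, Ex 544/Em 590 nm; Benchmarks: positive control minus NADH, DMSO neutral control.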
# A number is an active result; n = inactive; x = not tested or not shown. This is a sample that favours compounds with a hit; in the whole collection about 11% have one here. Cut-off read from the data, not from the text of the source, unless noted: active = inhibition above about 50%; inactive = the rest.
SMILES,L major viab,WT yeast gro inh,G6PDH CS,Diaphorase act,Diaphorase inh
Fc1cccc(Nc2nc(-c3ccncc3)nc3ccccc23)c1,60.8,n,n,n,n
Cc1cccc(-c2nc(NCCCN3CCOCC3)c3ccccc3n2)c1,100,n,n,n,n
CCOC(=O)N1CCC(Nc2c(N3CCN(c4cc(Cl)ccc4C)CC3)c(=O)c2=O)CC1,n,n,n,n,n
Cc1cccc(/C=N/NC(=O)c2ccc(Br)cc2)c1,n,n,n,n,n
CC(C)CN=Cc1c(O)c([N+](=O)[O-])cc2oc3c(c12)CCCC3,n,n,n,n,56
N#C/C(=C\c1cccc(NC(=O)c2ccccc2Cl)c1)C(=O)NCCc1ccccc1,98.9,83.8,n,n,n
O=C(CN1CCCC1)Nc1c2c(nc3ccccc13)N(Cc1ccccc1)CC2,51.4,n,n,n,n
NC(=O)c1ccsc1NC(=O)c1ccc2c(c1)CCCC2,n,69.7,n,n,n
CCn1c2c(c3cc(Br)ccc31)CCC/C2=N\O,n,n,n,n,n
COc1ccc(N2CCN(C(CNC(=O)C(=O)NCCC3=CCCCC3)c3ccco3)CC2)cc1 (stereo not drawn),86.2,n,n,n,n
c1ccc(-c2cccc(-c3ccccn3)n2)nc1,100,n,n,n,n
Cc1ccc(C(=O)NC(=S)Nc2cccc3nsnc23)cc1,n,n,n,n,59
O=C(N/N=C/c1ccccc1O)c1cccc(C(F)(F)F)c1,98,n,n,n,n
Cc1cc(=O)oc2cc(Oc3ncccc3[N+](=O)[O-])ccc12,n,n,n,n,n
O=C(O)C1Cc2ccccc2CN1C(=O)CCl (stereo not drawn),n,n,n,n,n
CC1=NOC(=O)/C1=C/c1ccc(O)cc1,n,n,n,x,x
COc1ccc2nc3oc(C(=O)Nc4ccc(OC)c(OC)c4)cc3cc2c1,n,n,n,n,n
CCc1ccc(NC(=S)NC2CCN(Cc3ccccc3)CC2)cc1,96.1,n,n,n,n
CS(=O)(=O)N1CCc2cc(C(=O)N3CCOCC3)ccc21,n,82,n,n,n
CC(C)c1ccc(C(=O)NCCCN(C)C)cc1,n,n,n,n,n
CC(C)Cc1nc(N2CCN(C(=O)C(C)C)CC2)c(C#N)c2c1CCC2,n,n,n,n,n
OC1CCN(C(=S)NCCc2ccccc2)CC1,n,n,n,n,n
COc1ccc(NC(=S)Nc2cnc3ccccc3c2)c(OC)c1,n,n,n,n,n
O=c1c2c([nH]c3ccccc13)CCCC2,54.9,n,n,n,n
O=c1c2cc(NC(=S)NC3CCN(Cc4ccccc4)CC3)ccc2nc2n1CCCCC2,54,n,n,n,n
SMILES,L major viab,WT yeast gro inh,G6PDH CS,Diaphorase act,Diaphorase inh
CSc1ccc(OC2CCCCC2NS(=O)(=O)c2ccc(Cl)cc2)cc1 (stereo not drawn),96,74,n,n,n
Cc1ccc(NC(=O)CSc2nnc(Cc3cccn3C)n2-c2ccc(F)cc2)c(C)c1,62,n,n,n,n
Cc1cc(N2CCN(C(c3ccccc3)c3ccc(Cl)cc3)CC2)n2ncnc2n1 (stereo not drawn),n,74,n,n,n
COc1nc(C)nc(NC(=O)NS(=O)(=O)c2ccc(C)cc2)n1,n,n,n,n,n
CCN(C(=O)COC(=O)c1cc(-c2ccccc2)nc2c1c(C)nn2-c1ccccc1)C1CCS(=O)(=O)C1 (stereo not drawn),n,n,n,n,n
O=C(Cc1ccc(S(=O)(=O)N2CCCC2)s1)Nc1nc2c(s1)CCCC2,85,n,n,n,n
COc1ccc(S(=O)(=O)N2CCCCC2)cc1C(C)C,n,n,n,n,n
C/C(=N\Nc1ccc(Cl)c(Cl)c1)c1ccc(-n2ccnc2)cc1,58,69,n,n,n
O=C(O)c1cccc(NC2=C(Cl)C(=O)c3ccccc3C2=O)c1,66,n,52,n,n
O=C(N/N=C1/CCCc2ccccc21)c1cc([N+](=O)[O-])cc([N+](=O)[O-])c1,n,n,n,n,n
CC1=NOC(=O)/C1=C\c1ccc(-c2cccc(Cl)c2)o1,97,n,n,n,n
CC(C)(C)NC(=O)C12CC3CC(CC(Cl)(C3)C1)C2,n,n,n,n,n
COc1ccc(-c2cn3c4c(sc3n2)CCCC4)cc1,n,n,n,n,n
Fc1ccccc1NC(=S)Nc1cccc2cnccc12,n,n,n,n,n
Cc1nc([N+](=O)[O-])c(SCC(N)=O)n1Cc1ccccc1,n,n,n,n,n
Cc1ncsc1CCC(=O)N1CCCC(C(=O)c2ccc3c(c2)OCO3)C1 (stereo not drawn),n,n,n,n,n
O=C(CN1C(=O)CCC1=O)Nc1nc(-c2ccccn2)cs1,n,n,n,n,n
CCSc1ncc(/C=N/Nc2ccc(Cl)cc2)n1C,78,n,n,n,n
O=C(COc1ccccc1)NCc1nnc2c3ccccc3c(-c3ccccc3)nn12,n,n,n,n,n
COC(=O)c1ccc(Oc2c(C)oc3c(CN4CCN(C)CC4)c(O)ccc3c2=O)cc1,100,n,n,n,n
CC(C)(C)c1ccc(C(=O)NCC(=O)N/N=C/c2ccccc2OCC(=O)O)cc1,n,n,n,n,n
COc1cccc(OC(=O)c2cc3ccccc3oc2=O)c1,n,n,n,n,n
Cc1cccc(NC(=O)CN2CCC(NC(=O)C3CCCCC3)CC2)c1C,n,n,n,n,n
N#Cc1c(N2CCN(C(=O)c3ccccc3)CC2)nc(-c2ccccc2)c2c1CCCC2,75,n,n,n,n
OCC1(Cc2ccccc2)CCN(Cc2ccc(C(F)(F)F)cc2)CC1,81,n,n,n,n
CC(C)Cc1nc(N2CCN(C(=O)c3ccco3)CC2)c(C#N)c2c1CCC2,51,n,n,n,n
Cc1ccc(C(=O)C(C)OC(=O)c2ccccc2[N+](=O)[O-])cc1 (stereo not drawn),n,n,n,n,n
Oc1ccccc1N=Nc1nc(-c2ccccc2)c(-c2ccccc2)[nH]1,100.0,n,n,n,n
